Structures can show the parent of a compound that is named as a salt.

The first series has as its system Caco-2 cells. In words: Endocytosis and intracellular trafficking mechanism with pathway inhibitors. Type of series: cell-based. The conditions noted are these: 100 μM 6-MPNs, 0.5 h, intracellular 6-MP by HPLC. The essentials: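 Caco-2 cells in 12-well plates at 1×10^5 cells/mL, grown to 90% confluency, preincubated 0.5 h with inhibitors, PBS-washed ×3. Endocytosis inhibitors (MβCD, genistein, EIPA, Cyt D, CPZ, dynasore) co-incubated with 100 μM test nanoparticles or crystals, 37°C, 0.5 h. Trafficking inhibitors (BFA, monensin, Baf-A1, nocodazole) with 200 μM, 37°C, 2 h. Inhibitor levels as in preincubation; intracellular 6-MP by HPLC.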
In the case of Methyl-beta-cyclodextrin [MβCD], the “effect of endocytosis inhibitor on the internalization of 6-MPNs” value was “obviously reduced”.
With `C=C1[C@@H](C)[C@H]2[C@H](Cc3ccccc3)NC(=O)[C@]23[C@H](OC(C)=O)/C=C/[C@@](C)(O)C(=O)[C@@H](C)C/C=C/[C@H]3[C@@H]1O` [Cyt D, cytochalasin D], the “effect of endocytosis inhibitor on the internalization of 6-MPNs” value is on record as “less influence”.
Still for that read-out and setting: for `CCN(c1nc(N)c(C(=O)NC(=N)N)nc1Cl)C(C)C` [EIPA, ethyl-isopropyl-amiloride] the value was “obviously reduced”; for `O=C(N/N=C/c1ccc(O)c(O)c1)c1cc2ccccc2cc1O` [Dynasore, dynasore], “obviously reduced”.
On the same count and under the same terms, in the case of `O=c1c(-c2ccc(O)cc2)coc2cc(O)cc(O)c12` [Genistein, genistein] it was “less influence”; in that of `CN(C)CCCN1c2ccccc2Sc2ccc(Cl)cc21` [CPZ, chlorpromazine hydrochloride], “less influence”.

Still in this series, the particulars now being: 200 μM 6-MPNs, 2 h.
As for `CO/C1=C\C(C)=C\[C@@H](C)[C@@H](O)[C@@H](C)C/C(C)=C/C=C/[C@H](OC)[C@@H]([C@@H](C)[C@@H](O)[C@H](C)[C@@]2(O)C[C@@H](O)[C@H](C)[C@@H](C(C)C)O2)OC1=O` [Bafilomycin A1], the “effect of intracellular transport inhibitor on the content of intracellular 6-MP” value is recorded as “significantly enhanced”.
Same read-out and setting: in the case of `CC[C@@]1([C@@H]2O[C@@H]([C@H]3O[C@@](O)(CO)[C@H](C)C[C@@H]3C)C[C@@H]2C)CC[C@H]([C@]2(C)CC[C@]3(C[C@H](O)[C@@H](C)[C@@H]([C@@H](C)[C@@H](OC)[C@H](C)C(=O)O)O3)O2)O1` [Monensin] it was “significantly enhanced”; in that of `C[C@H]1CCC/C=C/[C@@H]2C[C@H](O)C[C@H]2[C@H](O)/C=C/C(=O)O1` [Brefeldin A], “significantly enhanced”; in that of `COC(=O)Nc1nc2ccc(C(=O)c3cccs3)cc2[nH]1` [Nocodazole, nocodazole], “significantly enhanced”.

Another series has as its target T1, MRP4 transporter (Homo sapiens, UniProt O15439).
T1 sequence (O15439 1-1325): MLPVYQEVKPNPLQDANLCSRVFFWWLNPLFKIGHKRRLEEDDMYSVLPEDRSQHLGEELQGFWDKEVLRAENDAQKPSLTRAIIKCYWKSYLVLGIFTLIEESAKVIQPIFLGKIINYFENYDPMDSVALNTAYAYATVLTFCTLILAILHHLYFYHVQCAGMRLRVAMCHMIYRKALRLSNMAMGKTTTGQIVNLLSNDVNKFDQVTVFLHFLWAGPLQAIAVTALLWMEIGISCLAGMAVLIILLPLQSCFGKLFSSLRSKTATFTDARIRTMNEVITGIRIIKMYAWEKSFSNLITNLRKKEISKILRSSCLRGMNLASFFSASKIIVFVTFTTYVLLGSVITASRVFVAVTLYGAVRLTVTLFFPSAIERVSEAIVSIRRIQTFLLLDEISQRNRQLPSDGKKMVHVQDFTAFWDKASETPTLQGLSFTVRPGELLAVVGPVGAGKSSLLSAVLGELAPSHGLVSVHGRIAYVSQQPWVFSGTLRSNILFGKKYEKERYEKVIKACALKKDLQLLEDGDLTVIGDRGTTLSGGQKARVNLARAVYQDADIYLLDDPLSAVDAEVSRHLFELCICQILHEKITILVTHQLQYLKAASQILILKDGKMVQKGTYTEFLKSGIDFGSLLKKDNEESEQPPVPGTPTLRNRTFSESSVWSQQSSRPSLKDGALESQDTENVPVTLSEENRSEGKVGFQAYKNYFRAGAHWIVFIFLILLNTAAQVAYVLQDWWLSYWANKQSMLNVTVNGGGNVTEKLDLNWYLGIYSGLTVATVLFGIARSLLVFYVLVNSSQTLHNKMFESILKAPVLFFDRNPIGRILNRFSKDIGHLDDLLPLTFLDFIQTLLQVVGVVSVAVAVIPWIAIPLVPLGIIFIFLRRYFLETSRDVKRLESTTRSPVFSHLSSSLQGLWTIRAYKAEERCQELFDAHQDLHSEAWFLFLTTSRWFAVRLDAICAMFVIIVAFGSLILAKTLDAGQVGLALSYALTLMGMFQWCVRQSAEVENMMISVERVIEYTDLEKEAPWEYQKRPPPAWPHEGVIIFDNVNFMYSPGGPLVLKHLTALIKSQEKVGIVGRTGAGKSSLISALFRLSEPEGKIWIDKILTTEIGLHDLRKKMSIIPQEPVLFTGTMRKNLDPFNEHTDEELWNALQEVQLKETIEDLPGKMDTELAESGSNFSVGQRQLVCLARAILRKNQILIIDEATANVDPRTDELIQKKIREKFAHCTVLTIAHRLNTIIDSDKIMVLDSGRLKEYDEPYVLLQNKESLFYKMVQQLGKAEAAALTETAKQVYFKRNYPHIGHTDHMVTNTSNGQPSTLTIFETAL
In words: Effect of MRP4 transporter. The conditions noted are these: Caco-2 cells, indomethacin 30 μM, 100 μM 6-MPNs or 6-MPCs, 2 h. Type of series: cell-based. In outline: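 Caco-2 cells grown in 6-well plates to 90% confluency, preincubated 0.5 h at 37°C with 30 μM indomethacin (MRP4 inhibitor), PBS-washed ×3, then exposed 2 h to 100 μM test nanoparticles or crystals plus 30 μM indomethacin; controls without indomethacin. Cells PBS-washed and RIPA/1% PMSF-lysed; 6-MP in lysate by HPLC, total protein by BCA.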
Turning to `COc1ccc2c(c1)c(CC(=O)O)c(C)n2C(=O)c1ccc(Cl)cc1` [indomethacin], the “effect on intracellular accumulation of 6-MP” value is recorded as “increased”.

Tested on in another series: not given
Test: not given
To be noted: low solubility and high permeability; cited from earlier work.
In the case of `Sc1ncnc2nc[nH]c12` [6-MP, 6-Mercaptopurine], the “biopharmaceutic classification system (BCS) class” value is listed as “class II”.
